From ChEMBL document CHEMBL1141224, “Parallel solution-phase and microwave-assisted synthesis of new S-DABO derivatives endowed with subnanomolar anti-HIV-1 activity” (J Med Chem, 2005)
Activity calls are given as the source filed them. No cut-off for these calls is given here.

Assays:
[1] = test system: Human immunodeficiency virus 1; experiment: Antiviral activity against wild type HIV1 NL4-3 infected MT4 cells by MTT method; type: functional, organism-based; details: Human immunodeficiency virus 1, NL4-3, MT4
In short: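 MT-4 lymphoid cells infected with HIV-1 NL4-3 in the presence of graded drug concentrations. Viable cells counted by MTT colorimetric assay at day 5 post-infection. EC50 is the concentration protecting 50% of cells from HIV-induced death. Mean of at least two experiments.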

[2] = test system: Human immunodeficiency virus 1; experiment: Antiviral activity against HIV1 IRLL98 mutant strain infected MT4 cells by MTT method; type: functional, organism-based; details: Human immunodeficiency virus 1, IRLL98, MT4
In short: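 MT-4 cells infected with the HIV-1 mutant strain, or mock-infected for cytotoxicity, in the presence of a range of drug concentrations. Viable cells were counted by MTT colorimetric assay on day 5 post-infection. EC50 is the concentration that blocks 50% of HIV-induced cell death. Values are the mean of at least two experiments. IRLL98 carries RT mutations K101Q, Y181C and G190A, plus NRTI mutations.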

[3] = test system: Human immunodeficiency virus 1; experiment: Antiviral activity against HIV1 K103N mutant strain infected MT4 cells by MTT method; type: functional, organism-based; details: Human immunodeficiency virus 1, K103N
[4] = test system: Human immunodeficiency virus 1; experiment: Antiviral activity against HIV1 Y188L mutant strain infected MT4 cells by MTT method; type: functional, organism-based; details: Human immunodeficiency virus 1, Y188L, MT4
[5] = test system: MT4; experiment: Cytotoxicity against MT4 cells by MTT method; type: functional; details: Homo sapiens
In short: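 Mock-infected MT-4 cells exposed to graded drug concentrations. Viability assessed by MTT colorimetric method at day 5. CC50 is the concentration causing 50% death of noninfected cells. Mean of at least two experiments.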

[6] = test system: Human immunodeficiency virus type 1 reverse transcriptase (Human immunodeficiency virus 1), Q72547 [K103N]; experiment: Inhibition of K103N mutant HIV1 reverse transcriptase by [3H]dTTP poly(rA)/oligo(dT) incorporation at 400 uM
In short: (§1)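 RNA-dependent DNA polymerase assay of recombinant RT at 5–10 nM. Template: poly(rA)/oligo(dT) (0.3 μM 3'-OH ends) with 10 μM [3H]-dTTP. Run 10 min at 37 °C with increasing inhibitor. TCA-precipitated product was counted on GF/C filters. Highest concentration tested was 400 μM.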

[7] = test system: Human immunodeficiency virus type 1 reverse transcriptase (Human immunodeficiency virus 1), Q72547 [Y181I]; experiment: Inhibition of Y181I mutant HIV1 reverse transcriptase by [3H]dTTP poly(rA)/oligo(dT) incorporation at 400 uM; in short: as §1
[8] = target: Human immunodeficiency virus type 1 reverse transcriptase (Human immunodeficiency virus 1) (UniProt Q72547)
[9] = target: Human immunodeficiency virus type 1 reverse transcriptase (Human immunodeficiency virus 1) (UniProt Q72547); experiment: Inhibition of wild type HIV1 reverse transcriptase by [3H]dTTP poly(rA)/oligo(dT) incorporation at 400 uM; in short: as §1
[10] = test system: Human immunodeficiency virus type 1 reverse transcriptase (Human immunodeficiency virus 1), Q72547 [K103N]
[11] = test system: Human immunodeficiency virus type 1 reverse transcriptase (Human immunodeficiency virus 1), Q72547 [Y181I]

COc1ccc(CSc2nc(O)c(C)c(Cc3c(Cl)cccc3Cl)n2)c(OC)c1
EC50 [1]: 1.33 µM
EC50 [2]: > 55 µM
EC50 [3]: > 55 µM
EC50 [4]: > 55 µM
CC50 [5]: > 55 µM
ID50 [6]: inactive
ID50 [7]: inactive
ID50 [8]: 25 µM

Cc1c(O)nc(SCc2cccc(C#N)c2)nc1Cc1c(Cl)cccc1Cl
EC50 [1]: 0.89 µM
EC50 [2]: 5 µM
EC50 [3]: > 60 µM
EC50 [4]: > 60 µM
CC50 [5]: > 60 µM
ID50 [6]: inactive
ID50 [7]: inactive
ID50 [8]: 9.5 µM

COc1ccc(CSc2nc(O)c(C)c(Cc3ccc(F)cc3)n2)cc1
EC50 [1]: > 8.9 µM
EC50 [2]: > 8.9 µM
EC50 [3]: > 8.9 µM
EC50 [4]: > 8.9 µM
CC50 [5]: 8.9 µM
ID50 [9]: inactive
ID50 [6]: inactive
ID50 [7]: inactive

Cc1c(O)nc(SCc2ccc(C#N)cc2)nc1Cc1c(Cl)cccc1Cl
EC50 [1]: 0.17 µM
EC50 [2]: 1 µM
EC50 [3]: 0.1 µM
EC50 [4]: > 60 µM
CC50 [5]: > 60 µM
ID50 [6]: inactive
ID50 [7]: inactive
ID50 [8]: 103 µM

COc1ccc(CCSc2nc(Cc3c(Cl)cccc3Cl)c(C)c(=O)[nH]2)cc1
EC50 [1]: < 0.00014 µM
EC50 [2]: 0.00022 µM
EC50 [3]: 0.87 µM
EC50 [4]: 6.9 µM
CC50 [5]: > 57 µM
ID50 [8]: 0.026 µM
ID50 [10]: 3.2 µM
ID50 [11]: 1.5 µM

O=C1Nc2ccc(Cl)cc2[C@@](C#CC2CC2)(C(F)(F)F)O1 [EFAVIRENZ]
EC50 [2]: 0.2 µM
EC50 [3]: 0.057 µM
CC50 [5]: > 0.32 µM

COc1ccc(CS(=O)(=O)c2nc(O)c(C)c(Cc3c(Cl)cccc3Cl)n2)cc1
EC50 [1]: > 2.8 µM
EC50 [2]: > 2.8 µM
EC50 [3]: > 2.8 µM
EC50 [4]: > 2.8 µM
CC50 [5]: 2.8 µM
ID50 [8]: 0.006 µM
ID50 [10]: 10 µM
ID50 [11]: 27 µM

COc1ccc(CSc2nc(O)c(C)c(Cc3c(F)cccc3F)n2)cc1
EC50 [1]: 0.026 µM
EC50 [2]: 0.69 µM
EC50 [3]: 0.69 µM
EC50 [4]: 10 µM
CC50 [5]: > 64 µM
ID50 [7]: inactive
ID50 [8]: 0.007 µM
ID50 [10]: 3.5 µM

Cc1c(O)nc(SCc2ccc([N+](=O)[O-])cc2)nc1Cc1ccc(F)cc1
EC50 [1]: > 65 µM
EC50 [2]: > 65 µM
EC50 [3]: > 65 µM
EC50 [4]: > 65 µM
CC50 [5]: > 65 µM
ID50 [9]: inactive
ID50 [6]: inactive
ID50 [7]: inactive

Cc1cn([C@H]2C[C@H](N=[N+]=[N-])[C@@H](CO)O2)c(=O)[nH]c1=O [ZIDOVUDINE]
EC50 [1]: 0.003 µM
EC50 [2]: 0.008 µM
EC50 [3]: 0.003 µM
EC50 [4]: 0.003 µM
CC50 [5]: 3.7 µM

Cc1c(Cc2c(F)cccc2F)nc(SCc2ccc([N+](=O)[O-])cc2)[nH]c1=O
EC50 [1]: 0.074 µM
EC50 [2]: > 62 µM
EC50 [3]: > 62 µM
EC50 [4]: > 62 µM
CC50 [5]: > 62 µM
ID50 [9]: inactive
ID50 [6]: inactive
ID50 [7]: inactive

COc1cc(CSc2nc(O)c(C)c(Cc3c(Cl)cccc3Cl)n2)cc(OC)c1
EC50 [1]: 33 µM
EC50 [2]: > 55 µM
EC50 [3]: > 55 µM
EC50 [4]: > 55 µM
CC50 [5]: > 55 µM
ID50 [6]: inactive
ID50 [7]: inactive
ID50 [8]: 256 µM

Cc1c(O)nc(SCc2ccc(F)cc2)nc1Cc1c(Cl)cccc1Cl
EC50 [1]: 0.11 µM
EC50 [2]: 2.7 µM
EC50 [3]: 27 µM
EC50 [4]: > 61 µM
CC50 [5]: > 61 µM
ID50 [6]: inactive
ID50 [7]: inactive
ID50 [8]: 16 µM

COc1ccc(CSc2nc(O)c(C)c(Cc3c(Cl)cccc3Cl)n2)cc1OC
EC50 [1]: 0.2 µM
EC50 [2]: 0.93 µM
EC50 [3]: 10 µM
EC50 [4]: > 55 µM
CC50 [5]: > 55 µM
ID50 [6]: inactive
ID50 [7]: inactive
ID50 [8]: 1.2 µM

Cc1c(O)nc(SCc2ccccc2)nc1Cc1c(Cl)cccc1Cl
EC50 [1]: 0.83 µM
EC50 [2]: > 64 µM
EC50 [3]: > 64 µM
EC50 [4]: > 64 µM
CC50 [5]: > 64 µM
ID50 [7]: inactive
ID50 [8]: 2.5 µM
ID50 [10]: 350 µM

COc1cc(CSc2nc(O)c(C)c(Cc3c(F)cccc3F)n2)cc(OC)c1
EC50 [1]: 18 µM
EC50 [2]: > 60 µM
EC50 [3]: > 60 µM
EC50 [4]: > 60 µM
CC50 [5]: > 60 µM
ID50 [9]: inactive
ID50 [6]: inactive
ID50 [7]: inactive

Cc1c(O)nc(SCc2ccc(O)cc2)nc1Cc1c(Cl)cccc1Cl
EC50 [1]: > 41 µM
EC50 [2]: > 41 µM
EC50 [3]: > 41 µM
EC50 [4]: > 41 µM
CC50 [5]: 41 µM
ID50 [9]: inactive
ID50 [6]: inactive
ID50 [7]: inactive

Cc1c(O)nc(SCc2ccc(Cl)cc2)nc1Cc1c(Cl)cccc1Cl
EC50 [1]: 0.47 µM
EC50 [2]: 2.1 µM
EC50 [3]: > 59 µM
EC50 [4]: > 59 µM
CC50 [5]: > 59 µM
ID50 [6]: inactive
ID50 [7]: inactive
ID50 [8]: 20 µM

Cc1ccnc2c1NC(=O)c1cccnc1N2C1CC1 [NEVIRAPINE]
EC50 [1]: 0.052 µM
EC50 [2]: > 7.5 µM
EC50 [3]: 3.9 µM
EC50 [4]: > 7.5 µM
CC50 [5]: > 7.5 µM
ID50 [10]: 8 µM
ID50 [11]: 20 µM

Cc1c(O)nc(SCc2ccc(C#N)cc2)nc1Cc1c(F)cccc1F
EC50 [1]: 0.052 µM
EC50 [2]: > 65 µM
EC50 [3]: > 65 µM
EC50 [4]: > 65 µM
CC50 [5]: > 65 µM
ID50 [6]: inactive
ID50 [7]: inactive
ID50 [8]: 0.76 µM

Cc1c(O)nc(SCc2ccc(Br)cc2)nc1Cc1c(Cl)cccc1Cl
EC50 [1]: 0.79 µM
EC50 [2]: > 53 µM
EC50 [3]: > 53 µM
EC50 [4]: > 53 µM
CC50 [5]: 13 µM
ID50 [7]: inactive
ID50 [8]: 0.39 µM
ID50 [10]: 9 µM

Cc1c(O)nc(S(=O)(=O)Cc2ccc(Br)cc2)nc1Cc1c(Cl)cccc1Cl
EC50 [1]: > 50 µM
EC50 [2]: > 50 µM
EC50 [3]: > 50 µM
EC50 [4]: > 50 µM
CC50 [5]: > 50 µM
ID50 [9]: inactive
ID50 [6]: inactive
ID50 [7]: inactive

Cc1c(O)nc(SCc2ccc3c(c2)C(=O)c2ccccc2C3=O)nc1Cc1c(Cl)cccc1Cl
EC50 [1]: 13 µM
EC50 [2]: > 48 µM
EC50 [3]: > 48 µM
EC50 [4]: > 48 µM
CC50 [5]: > 48 µM
ID50 [6]: inactive
ID50 [7]: inactive
ID50 [8]: 3.5 µM

Cc1c(O)nc(SCc2cccc(F)c2)nc1Cc1c(Cl)cccc1Cl
EC50 [1]: 0.15 µM
EC50 [2]: 2.2 µM
EC50 [3]: > 61 µM
EC50 [4]: > 61 µM
CC50 [5]: > 61 µM
ID50 [7]: inactive
ID50 [8]: 2 µM
ID50 [10]: 35 µM

CCOc1ccc(CSc2nc(O)c(C)c(Cc3c(Cl)cccc3Cl)n2)cc1
EC50 [1]: 0.25 µM
EC50 [2]: 1.9 µM
EC50 [3]: > 58 µM
EC50 [4]: > 58 µM
CC50 [5]: > 58 µM
ID50 [6]: inactive
ID50 [7]: inactive
ID50 [8]: 2 µM

Cc1c(O)nc(S(=O)(=O)Cc2ccc([N+](=O)[O-])cc2)nc1Cc1c(Cl)cccc1Cl
EC50 [1]: > 53 µM
EC50 [2]: > 53 µM
EC50 [3]: > 53 µM
EC50 [4]: > 53 µM
CC50 [5]: > 53 µM
ID50 [9]: inactive
ID50 [6]: inactive
ID50 [7]: inactive

Cc1c(O)nc(SCc2ccc3c(c2)OCO3)nc1Cc1c(Cl)cccc1Cl
EC50 [1]: 0.12 µM
EC50 [2]: 0.51 µM
EC50 [3]: 5.3 µM
EC50 [4]: 33 µM
CC50 [5]: > 57 µM
ID50 [6]: inactive
ID50 [7]: inactive
ID50 [8]: 0.5 µM
